In ChEMBL document CHEMBL1153083, “Antiprotozoal, anticancer and antimicrobial activities of dihydroartemisinin acetal dimers and monomers” (Bioorg Med Chem, 2009):

Key:
Plasmodium falciparum [1] = assay: Antiplasmodial activity against Plasmodium falciparum W2 infected in RBCs by parasitic LDH release assay; format: functional, organism-based
In short: (§1)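 Infected erythrocytes at 2% parasitemia and 2% hematocrit, in RPMI 1640 with 10% human serum and amikacin 60 μg/mL, were exposed to serial dilutions under N2/O2/CO2 (90:5:5) at 37°C for 72 h. LDH was read with Malstat reagent (30 min), then NBT/PES in the dark (60 min), stopped with 5% acetic acid, at 650 nm. IC50 came from percent growth dose-response curves.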

Cryptococcus neoformans = assay: Antifungal activity against Cryptococcus neoformans ATCC 90113 by modified CLSI/NCCLS method; format: functional, organism-based
[2] = system: Mycobacterium intracellulare; assay: Antibacterial activity against Mycobacterium intracellular ATCC 23068 by Franzblau method; format: functional, organism-based
Escherichia coli = assay: Antibacterial activity against Escherichia coli ATCC 35218 by modified CLSI/NCCLS method; format: functional, organism-based
[3] = Selectivity index, ratio of TC50 for african green monkey (Cercopithecus aethiops) Vero cells to IC50 for Plasmodium falciparum W2; format: toxicity, cell-based
KB = assay: Cytotoxicity against human KB cells after 48 hrs by neutral red assay; format: functional, cell-based
In short: (§2)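 Cells seeded at 25,000 per well and incubated 24 h, then exposed to samples for 48 h. Viable cells were counted by neutral red, with DMSO as vehicle control. IC50 or TC50 values were derived from logarithmic plots of growth inhibition versus concentration.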

SK-OV-3 = assay: Cytotoxicity against human SKOV3 cells after 48 hrs by neutral red assay; format: functional, cell-based; conditions: sk-ov-3; in short: as §2
Staphylococcus aureus = assay: Antibacterial activity against methicillin-resistant Staphylococcus aureus ATCC 43300 by modified CLSI/NCCLS method; format: functional, organism-based
BT-549 = assay: Cytotoxicity against human BT549 cells after 48 hrs by neutral red assay; format: functional, cell-based; in short: as §2
[4] = Toxicity against pig LLC-PK11 cells after 48 hrs by neutral red assay; format: cell-based, Sus scrofa; conditions: for TC50: llc-pk11, 48 h; for CC50 at 48 h: LLC-PK11 cells, read-out: TC50; in short: as §2
Plasmodium falciparum [5] = assay: Antiplasmodial activity against Plasmodium falciparum D6 infected in RBCs by parasitic LDH release assay; format: functional, organism-based; in short: as §1
SK-MEL = assay: Cytotoxicity against human SK-MEL cells after 48 hrs by neutral red assay; format: functional, cell-based; in short: as §2
Candida albicans = assay: Antifungal activity against Candida albicans ATCC 90028 by modified CLSI/NCCLS method; format: functional, organism-based; conditions: Candida albicans, ATCC 90028; read-out: IC50
[6] = Selectivity index, ratio of TC50 for african green monkey (Cercopithecus aethiops) Vero cells to IC50 for Plasmodium falciparum D6; format: toxicity, cell-based
Pseudomonas aeruginosa = assay: Antibacterial activity against Pseudomonas aeruginosa ATCC 27853 by modified CLSI/NCCLS method; format: functional, organism-based
Vero = assay: (§3) Toxicity against african green monkey Vero cells after 48 hrs by neutral red assay; format: cell-based; conditions: chlorocebus sabaeus, vero, 48 h; in short: as §2
Aspergillus fumigatus = assay: Antifungal activity against Aspergillus fumigatus ATCC 90906 by modified CLSI/NCCLS method; format: functional, organism-based
Leishmania donovani = assay: Antileishmanial activity against Leishmania donovani promastigotes after 48 hrs by alamar blue assay; format: functional, organism-based; conditions: Leishmania donovani, 48 h; for IC50: read-out: IC50
Pichia kudriavzevii = assay: Antifungal activity against Candida krusei ATCC 6258 by modified CLSI/NCCLS method; format: functional, organism-based; conditions: Pichia kudriavzevii, ATCC 6258; read-out: IC50
[7] = as §3; format: cell-based; conditions: chlorocebus sabaeus, Vero cells; read-out: TC50; in short: as §2
Nakaseomyces glabratus = assay: Antifungal activity against Candida glabrata ATCC 90030 by modified CLSI/NCCLS method; format: functional, organism-based
[8] = Toxicity against african green monkey Vero cells; format: cell-based; conditions: chlorocebus sabaeus; in short: as §2
[9] = Escherichia coli, ATCC 35218, read-out: IC50
[10] = Aspergillus fumigatus, ATCC 90906, read-out: IC50
[11] = Homo sapiens, KB, 48 h, read-out: IC50
[12] = Homo sapiens, BT-549, 48 h, read-out: IC50
[13] = Homo sapiens, SK-MEL, 48 h, read-out: IC50

| Structure (SMILES) | IC50 (Plasmodium falciparum [1]) | IC50 (Cryptococcus neoformans) | IC50 (Escherichia coli; [9]) | selectivity ratio [3] | IC50 (KB; kb) | IC50 (SK-OV-3) | IC50 (BT-549; bt-549) | TC50 [4] | IC50 (Plasmodium falciparum [5]) | IC50 (SK-MEL; sk-mel) | IC50 (Candida albicans) | selectivity ratio [6] | IC50 (Pseudomonas aeruginosa) | IC50 (Aspergillus fumigatus; [10]) | IC90 (Leishmania donovani) | IC50 (Leishmania donovani) | IC50 [2] | IC50 (KB; [11]) | IC50 (Staphylococcus aureus) | CC50 at 48 h [7] | further results |
| --- | --- | --- | --- | --- | --- | --- | --- | --- | --- | --- | --- | --- | --- | --- | --- | --- | --- | --- | --- | --- | --- |
| C[C@H]1[C@@H](O[C@@H](CO[C@H]2O[C@@H]3O[C@@]4(C)CC[C@H]5[C@H](C)CC[C@@H]([C@H]2C)[C@@]35OO4)[C@H](O)CO)O[C@@H]2O[C@@]3(C)CC[C@H]4[C@H](C)CC[C@@H]1[C@@]24OO3 | 14 nM | 530 nM | 7.64 µM | 59 | Not Active | Not Active | Not Active | Not Active | 11.7 nM | Not Active | 920 nM | 71 | Not Active | 7.64 µM | 29.7 µM | 6.4 µM |  |  |  |  | IC50 ([2]; Mycobacterium intracellulare, ATCC 23068, read-out: IC50): 15.3 µM; IC50 (Staphylococcus aureus; Staphylococcus aureus, ATCC 43300, read-out: IC50): 22.9 µM; TC50 (Vero): Not Active |
| C[C@H]1[C@@H](OCC(=O)CO[C@H]2O[C@@H]3O[C@@]4(C)CC[C@H]5[C@H](C)CC[C@@H]([C@H]2C)[C@@]35OO4)O[C@@H]2O[C@@]3(C)CC[C@H]4[C@H](C)CC[C@@H]1[C@@]24OO3 | 5.8 nM | 880 nM |  | 44 |  | Not Active |  |  | 5.3 nM |  | 2410 nM | 49 |  | 32.1 µM | 38.5 µM | 7.4 µM | Not Active | 240 nM | Not Active | > 8.03 µM | IC50 (Pichia kudriavzevii): 880 nM; IC50 (BT-549; [12]): 240 nM; CC50 at 48 h [4]: 100 nM; IC50 (SK-MEL; [13]): 0.56 µM; IC50 (Nakaseomyces glabratus): Not Active |
| C[C@H]1[C@@H](OC[C@@H](O)[C@@H](O)CO[C@H]2O[C@@H]3O[C@@]4(C)CC[C@H]5[C@H](C)CC[C@@H]([C@H]2C)[C@@]35OO4)O[C@@H]2O[C@@]3(C)CC[C@H]4[C@H](C)CC[C@@H]1[C@@]24OO3 (relative stereo) | 5.2 nM | 1220 nM | 15.3 µM | > 1400 | Not Active | Not Active | Not Active | Not Active | 6.7 nM | Not Active | 6110 nM | > 1080 | Not Active | 30.5 µM | 22.9 µM |  | Not Active |  | Not Active |  | CC50 [8]: > 7.26 µM; TC50 (Vero): Not Active |
| C[C@H]1[C@@H](OCC(CO[C@H]2O[C@@H]3O[C@@]4(C)CC[C@H]5[C@H](C)CC[C@@H]([C@H]2C)[C@@]35OO4)OS(C)(=O)=O)O[C@@H]2O[C@@]3(C)CC[C@H]4[C@H](C)CC[C@@H]1[C@@]24OO3 (stereo partly specified) | 11.8 nM | 1420 nM |  | 542 |  | Not Active | Not Active | Non-toxic | 11.8 nM | Not Active | 4270 nM | 542 | Not Active |  | 55.5 µM | 22.8 µM | Not Active | 280 nM | Not Active | 2.13 µM | IC50 (Escherichia coli): Not Active; CC50 [8]: 6.4 µM; IC50 (Aspergillus fumigatus): Not Active |
| C[C@H]1[C@@H](OCC(O)CO[C@H]2O[C@@H]3O[C@@]4(C)CC[C@H]5[C@H](C)CC[C@@H]([C@H]2C)[C@@]35OO4)O[C@@H]2O[C@@]3(C)CC[C@H]4[C@H](C)CC[C@@H]1[C@@]24OO3 (stereo partly specified) | 3.8 nM | 320 nM |  | 100 |  | Not Active |  |  | 11.2 nM |  | 800 nM | 34 |  |  | 47.9 µM | 12.8 µM | Not Active | 260 nM | Not Active | 5.6 µM | IC50 (Pichia kudriavzevii): 400 nM; IC50 (BT-549; [12]): 480 nM; CC50 at 48 h [4]: 150 nM; IC50 (SK-MEL; [13]): 8 µM; IC50 (Aspergillus fumigatus): Not Active; IC50 (Nakaseomyces glabratus): Not Active |
